Activity calls are given as the source filed them. The rule behind the calls is not given here.
Tests used:
[1] = target: T1, Quinolone resistance protein NorA (Staphylococcus aureus) (UniProt P0A0J7); test: Inhibition of NorA in Staphylococcus aureus K2378 overexpressing NorA assessed as increase in ethidium bromide uptake at 3 uM by fluorescence assay in presence of INF55
T1 sequence (whole entry): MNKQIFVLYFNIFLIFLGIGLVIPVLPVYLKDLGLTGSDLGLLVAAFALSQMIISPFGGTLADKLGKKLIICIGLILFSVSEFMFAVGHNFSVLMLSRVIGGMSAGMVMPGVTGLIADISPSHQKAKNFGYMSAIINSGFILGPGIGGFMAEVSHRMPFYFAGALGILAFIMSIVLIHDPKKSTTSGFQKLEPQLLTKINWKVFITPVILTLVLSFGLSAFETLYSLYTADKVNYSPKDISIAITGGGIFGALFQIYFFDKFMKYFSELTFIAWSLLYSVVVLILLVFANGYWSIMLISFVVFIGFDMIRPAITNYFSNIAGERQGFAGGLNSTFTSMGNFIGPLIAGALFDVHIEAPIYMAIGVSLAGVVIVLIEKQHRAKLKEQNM
Summary of the method: (§1)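 S. aureus was grown at 37°C to OD600 1.5, washed in PBS, then energised for 1 h at 37°C in PBS with 10 mM dextrose (OD ~0.8). Cells were washed and diluted to OD ~0.3 in PBS. Hybrid or INF55 was added before ethidium bromide, all at 3 μM. Fluorescence was read at ex 530/em 600 nm, with cell-free compound background subtracted. At least triplicate.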

Staphylococcus aureus [2] = test: Antibacterial activity against Staphylococcus aureus K2378 overexpressing NorA after 18 hrs by two fold serial dilution method; type: functional; conditions: K2378, 18 h
Summary of the method: (§2)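 Broth inoculated at 10⁵ cells/ml and serial 2-fold compound dilutions, run in triplicate. Incubated 18 h at 37°C, with growth read as absorbance at 600 nm. MIC is the lowest concentration giving complete growth inhibition.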

[3] = target: T1, Quinolone resistance protein NorA (Staphylococcus aureus); test: Inhibition of NorA in Staphylococcus aureus K2378 overexpressing NorA assessed as ethidium bromide uptake at 3 uM by fluorescence assay in presence of INF55; summary of the method: as §1
Staphylococcus aureus [4] = test: Increase in ethidium bromide uptake in NorA-deficient Staphylococcus aureus K1758 at 3 uM by fluorescence assay in presence of INF55; type: functional, organism-based; summary of the method: as §1
[5] = target: T1, Quinolone resistance protein NorA (Staphylococcus aureus); test: Inhibition of NorA in Staphylococcus aureus K2378 overexpressing NorA assessed as ethidium bromide uptake at 3 uM by fluorescence assay; summary of the method: as §1
Staphylococcus aureus [6] = test: Increase in ethidium bromide uptake in NorA-deficient Staphylococcus aureus K1758 at 3 uM by fluorescence assay; type: functional, organism-based; summary of the method: as §1
[7] = target: T1, Quinolone resistance protein NorA (Staphylococcus aureus); test: Inhibition of NorA in Staphylococcus aureus 8325-4 assessed as ethidium bromide uptake at 3 uM by fluorescence assay; summary of the method: as §1
Enterococcus faecalis [8] = test: Antibacterial activity against Enterococcus faecalis infected in Caenorhabditis elegans assessed as organism survival at 20 uM; type: functional, organism-based
Summary of the method: (§3)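 Gravid glp-4(bn2) sek-1(km4) adults were bleached for eggs, hatched at 15°C for 2 days, then grown on E. coli HB101 at 25°C for 52 h. Sterile adults were infected on E. faecalis MMH594 lawns (kanamycin 80 μg/ml) for 15 h at 15°C. Worms were sorted 15 per well into 20% BHI, 60% M9, kanamycin, nystatin and 1% DMSO, then kept 5 days at 26.3°C. Survival was scored from bright-field images, with median survival (LT50) as the read-out.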

Staphylococcus aureus [9] = test: Antibacterial activity against NorA-deficient Staphylococcus aureus K1758 after 18 hrs by two fold serial dilution method; type: functional; conditions: K1758, 18 h; summary of the method: as §2
Staphylococcus aureus [10] = test: Antibacterial activity against wild-type Staphylococcus aureus 8325-4 after 18 hrs by two fold serial dilution method; type: functional; conditions: 8325-4, 18 h; summary of the method: as §2
[11] = target: T1, Quinolone resistance protein NorA (Staphylococcus aureus); test: Inhibition of NorA in Staphylococcus aureus 8325-4 assessed as increase in ethidium bromide uptake at 3 uM by fluorescence assay in presence of INF55; summary of the method: as §1
[12] = target: T1, Quinolone resistance protein NorA (Staphylococcus aureus); test: Inhibition of NorA in Staphylococcus aureus 8325-4 assessed as assessed as accumulation of compound at 3 uM by fluorescence assay
Summary of the method: (§4)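 S. aureus was grown at 37°C to OD600 1.5, washed, then energised for 1 h at 37°C in PBS with 10 mM dextrose. Cells were diluted to OD ~0.3 in PBS, and compounds (berberine ± INF55, or hybrids) were added at 3 μM each. DNA-binding fluorescence increase was followed at ex 355/em 517 nm, in arbitrary units, with background subtracted. At least three independent experiments.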

[13] = target: T1, Quinolone resistance protein NorA (Staphylococcus aureus); test: Inhibition of NorA in Staphylococcus aureus K2378 overexpressing NorA assessed as decrease in Berberine MIC
[14] = target: T1, Quinolone resistance protein NorA (Staphylococcus aureus); test: Inhibition of NorA in Staphylococcus aureus 8325-4 assessed as decrease in Berberine MIC
Staphylococcus aureus [15] = test: Antibacterial activity against NorA-deficient Staphylococcus aureus K1758 after 18 hrs by two fold serial dilution method in presence of INF55; type: functional, organism-based
[16] = target: T1, Quinolone resistance protein NorA (Staphylococcus aureus); test: Inhibition of NorA in Staphylococcus aureus K2378 overexpressing NorA assessed as accumulation of compound at 3 uM by fluorescence assay; summary of the method: as §4
Staphylococcus aureus [17] = test: Cellular uptake in NorA-deficient Staphylococcus aureus K1758 assessed as accumulation of compound at 3 uM by fluorescence assay; type: ADME, organism-based; conditions: in vivo
Summary of the method: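 K1758 (ΔnorA) cells grown at 37°C to OD600 1.5, washed twice in PBS, then energized 1 h at 37°C with aeration in PBS plus 10 mM dextrose at OD ~0.8. Cells washed again and diluted to OD ~0.3 in PBS. Compound added at 3 μM. DNA-binding fluorescence read at ex 355/em 517 nm, cell-free background subtracted, arbitrary units; ≥3 independent experiments.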

[18] = target: T1, Quinolone resistance protein NorA (Staphylococcus aureus); test: Inhibition of NorA in Staphylococcus aureus K2378 overexpressing NorA assessed as accumulation of Berberine at 3 uM by fluorescence assay in presence of INF55; summary of the method: as §4
[19] = target: T1, Quinolone resistance protein NorA (Staphylococcus aureus); test: Inhibition of NorA in Staphylococcus aureus 8325-4 assessed as accumulation of compound at 3 uM by fluorescence assay; summary of the method: as §4
[20] = target: T1, Quinolone resistance protein NorA (Staphylococcus aureus); test: Inhibition of NorA in Staphylococcus aureus 8325-4 assessed as accumulation of Berberine at 3 uM by fluorescence assay in presence of INF55; summary of the method: as §4
Enterococcus faecalis [21] = test: Antibacterial activity against Enterococcus faecalis infected in Caenorhabditis elegans assessed as organism survival at 8.6 uM; type: functional, organism-based; summary of the method: as §3

COc1ccc2c(Cc3ccc(-c4cc5cc([N+](=O)[O-])ccc5[nH]4)cc3)c3[n+](cc2c1OC)CCc1cc2c(cc1-3)OCO2
inhibition [1]: Active | MIC (Staphylococcus aureus [2]): 40.2 µM | inhibition [3]: inactive | Activity (Staphylococcus aureus [4]): Active | inhibition [5]: Active | Activity (Staphylococcus aureus [6]): Active | inhibition [7]: Active | Activity (Enterococcus faecalis [8]): Active | MIC (Staphylococcus aureus [9]): 20.1 µM | MIC (Staphylococcus aureus [10]): 40.2 µM | inhibition [11]: Active

COc1ccc2c(Cc3cccc(-c4cc5cc([N+](=O)[O-])ccc5[nH]4)c3)c3[n+](cc2c1OC)CCc1cc2c(cc1-3)OCO2
inhibition [1]: Active | MIC (Staphylococcus aureus [2]): 20.1 µM | inhibition [3]: inactive | Activity (Staphylococcus aureus [4]): Active | inhibition [5]: Active | Activity (Staphylococcus aureus [6]): Active | inhibition [7]: Active | Activity (Enterococcus faecalis [8]): Active | MIC (Staphylococcus aureus [9]): 20.1 µM | MIC (Staphylococcus aureus [10]): 20.1 µM | inhibition [11]: Active

COc1ccc2cc3[n+](cc2c1OC)CCc1cc2c(cc1-3)OCO2.[Cl-] [BERBERINE CHLORIDE]
inhibition [12]: Active | Activity [13]: Active | MIC (Staphylococcus aureus [2]): > 650 µM | Activity [14]: Active | Activity (Staphylococcus aureus [15]): Active | inhibition [16]: inactive | Drug uptake (Staphylococcus aureus [17]): Active | MIC (Staphylococcus aureus [9]): 40 µM | inhibition [18]: Active | inhibition [19]: inactive | inhibition [20]: Active | MIC (Staphylococcus aureus [10]): 325 µM

COc1ccc2c(Cc3ccccc3-c3cc4cc([N+](=O)[O-])ccc4[nH]3)c3[n+](cc2c1OC)CCc1cc2c(cc1-3)OCO2
MIC (Staphylococcus aureus [2]): 18.8 µM | MIC (Staphylococcus aureus [9]): 9.4 µM | MIC (Staphylococcus aureus [10]): 9.4 µM

CN[C@H](CC(C)C)C(=O)N[C@H]1C(=O)N[C@@H](CC(N)=O)C(=O)N[C@H]2C(=O)N[C@H]3C(=O)N[C@H](C(=O)N[C@H](C(=O)O)c4cc(O)cc(O)c4-c4cc3ccc4O)[C@H](O)c3ccc(c(Cl)c3)Oc3cc2cc(c3O[C@@H]2O[C@H](CO)[C@@H](O)[C@H](O)[C@H]2O[C@H]2C[C@](C)(N)[C@H](O)[C@H](C)O2)Oc2ccc(cc2Cl)[C@H]1O
Activity (Enterococcus faecalis [21]): Active

Source: ChEMBL document CHEMBL1629702, “Berberine-INF55 (5-nitro-2-phenylindole) hybrid antimicrobials: effects of varying the relative orientation of the berberine and INF55 components” (Antimicrob Agents Chemother, 2010)
